Assay results as given in ChEMBL document CHEMBL1165950, “Design and synthesis of new potent anticancer pyrazoles with high FLT3 kinase inhibitory selectivity” (Bioorg Med Chem, 2010).

Legend:
Type in all cases: functional
[1] = Growth inhibition of human Hs 578T cells after 48 hrs by sulforhodamine B assay; settings: for CC50: read-out: LC50 (the source's name)
Outline: (§1)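 NCI 60-cell screen, five-dose mode. Cells grown in RPMI 1640 with 5% FBS and 2 mM L-glutamine and plated at 5000-40,000 cells/well according to doubling time. After 24 h preincubation, a Tz plate was TCA-fixed. Five concentrations (10-fold or 1/2 log dilutions) were applied for 48 h at 37 °C. SRB staining read at 515 nm. IC50 taken from [(Ti-Tz)/(C-Tz)]×100 = 50.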

IGROV-1 = assay: Cytotoxicity against human IGROV1 cells assessed as cell growth at 10 uM after 48 hrs by sulforhodamine B assay; settings: IGROV-1, 48 h, read-out: Activity
HCC 2998 = assay: Cytotoxicity against human HCC2998 cells assessed as cell growth at 10 uM; settings: read-out: Activity
Outline: (§2)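 Single-dose NCI-60 screen at 10 µM. Cells were grown in RPMI 1640 with 5% FBS and 2 mM L-glutamine, then treated for 48 h at 37 °C. Protein was measured by SRB staining with absorbance at 515 nm. Percentage growth was recorded, and inhibition percentage was calculated as 100 minus growth percentage.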

NCI-H226 = assay: Cytotoxicity against human NCI-H226 cells assessed as cell growth at 0.001 uM after 48 hrs by sulforhodamine B assay; settings: NCI-H226, 48 h, read-out: Activity
MDA-MB-231 = assay: Cytotoxicity against human MDA-MB-231 cells assessed as cell growth at 0.01 uM after 48 hrs by sulforhodamine B assay; settings: MDA-MB-231, 48 h, read-out: Activity
SK-OV-3 = assay: Cytotoxicity against human SKOV3 cells assessed as cell growth at 10 uM; settings: read-out: Activity
Outline: (§3)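 NCI-60 screen: cells grown in RPMI 1640 with 5% FBS and 2 mM L-glutamine, plated at 5000–40,000 cells/well according to doubling time, and preincubated 24 h at 37 °C, 5% CO2. The single 10 µM dose (DMSO stock) was added, then incubated 48 h. Cells were TCA-fixed and stained with 0.4% SRB, read at 515 nm, and growth % calculated against time-zero and control plates.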

SNB-19 = assay: Growth inhibition of human SNB19 cells after 48 hrs by sulforhodamine B assay; settings: SNB-19, 48 h; for CC50: read-out: LC50 (the source's name); outline: as §1
HCT-116 [2] = assay: Cytotoxicity against human HCT116 cells assessed as cell growth at 10 uM; settings: read-out: Activity; outline: as §2
SW-620 = assay: Cytotoxicity against human SW620 cells assessed as cell growth at 10 uM; settings: read-out: Activity; outline: as §3
[3] = Cytotoxicity against human Hs 578T cells assessed as cell growth at 10 uM after 48 hrs by sulforhodamine B assay; settings: read-out: Activity
LOX IMVI [4] = assay: Cytotoxicity against human LOXIMVI cells assessed as cell growth at 0.01 uM after 48 hrs by sulforhodamine B assay; settings: read-out: Activity
HCT-116 [5] = assay: Growth inhibition of human HCT116 cells after 48 hrs by sulforhodamine B assay; settings: HCT-116, 48 h; for CC50: read-out: LC50 (the source's name); outline: as §1
SF-295 = assay: Growth inhibition of human SF295 cells after 48 hrs by sulforhodamine B assay; settings: SF-295, 48 h; for CC50: read-out: LC50 (the source's name); outline: as §1
NCI/ADR-RES [6] = assay: Cytotoxicity against human NCI/ADR-RES cells assessed as cell growth at 10 uM after 48 hrs by sulforhodamine B assay; settings: read-out: Activity
UACC-62 = assay: Cytotoxicity against human UACC62 cells assessed as cell growth at 10 uM after 48 hrs by sulforhodamine B assay; settings: UACC-62, 48 h, read-out: Activity
DU-145 [7] = assay: Cytotoxicity against human DU145 cells assessed as cell growth at 10 uM after 48 hrs by sulforhodamine B assay; settings: DU-145, 48 h, read-out: Activity
M14 = assay: Cytotoxicity against human M14 cells assessed as cell growth at 10 uM; settings: read-out: Activity; outline: as §3
LOX IMVI [8] = assay: Cytotoxicity against human LOXIMVI cells assessed as cell growth at 100 nM after 48 hrs by sulforhodamine B assay; settings: read-out: Activity
[9] = Cytotoxicity against human Hs 578T cells assessed as cell growth at 100 nM after 48 hrs by sulforhodamine B assay; settings: read-out: Activity
NCI-H522 [10] = assay: Cytotoxicity against human NCI-H522 cells assessed as cell growth at 10 uM after 48 hrs by sulforhodamine B assay; settings: NCI-H522, 48 h, read-out: Activity
TK-10 = assay: Cytotoxicity against human TK10 cells assessed as cell growth at 10 uM; settings: read-out: Activity; outline: as §3
HL-60(TB) = assay: Cytotoxicity against human HL-60(TB) cells assessed as cell growth at 0.01 uM after 48 hrs by sulforhodamine B assay; settings: HL-60, 48 h, read-out: Activity
Outline: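 NCI 60-cell panel. Cells are grown in RPMI 1640 with 5% FBS and 2 mM L-glutamine, seeded at 5000–40,000 cells/well according to doubling time, and preincubated 24 h. Time-zero plates are TCA-fixed. Compound from DMSO stock is given at five 10-fold or 1/2-log concentrations for 48 h at 37 °C, 5% CO2. Suspension cells are fixed with 80% TCA (final 16%) and SRB-stained, with absorbance at 515 nm. Percent growth is derived from Tz, control and test readings.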

HCT-15 = assay: Cytotoxicity against human HCT15 cells assessed as cell growth at 100 nM after 48 hrs by sulforhodamine B assay; settings: HCT-15, 48 h, read-out: Activity
NCI-H522 [11] = assay: Cytotoxicity against human NCI-H522 cells assessed as cell growth at 1 uM after 48 hrs by sulforhodamine B assay; settings: NCI-H522, 48 h, read-out: Activity
OVCAR-8 = assay: Cytotoxicity against human OVCAR8 cells assessed as cell growth at 1 uM after 48 hrs by sulforhodamine B assay; settings: OVCAR-8, 48 h, read-out: Activity
NCI/ADR-RES [12] = assay: Cytotoxicity against human NCI/ADR-RES cells assessed as cell growth at 10 uM; settings: read-out: Activity; outline: as §3
SF-268 = assay: Cytotoxicity against human SF268 cells assessed as cell growth at 1 uM after 48 hrs by sulforhodamine B assay; settings: SF-268, 48 h, read-out: Activity
MOLT-4 = assay: Cytotoxicity against human MOLT4 cells assessed as cell growth at 10 uM after 48 hrs by sulforhodamine B assay; settings: MOLT-4, 48 h, read-out: Activity
DU-145 [13] = assay: Cytotoxicity against human DU145 cells assessed as cell growth at 1 uM after 48 hrs by sulforhodamine B assay; settings: DU-145, 48 h, read-out: Activity
SF-539 = assay: Cytotoxicity against human SF539 cells assessed as cell growth at 10 uM; settings: read-out: Activity; outline: as §3

SMILES	GI50 [1] [µM]	TGI [1] [µM]	CC50 [1] [µM]	growth at 10 µM (IGROV-1) [%]	growth at 10 µM (HCC 2998) [%]	growth at 0.001 µM (NCI-H226) [%]	growth at 0.01 µM (MDA-MB-231) [%]	growth at 10 µM (SK-OV-3) [%]	GI50 (SNB-19) [µM]	TGI (SNB-19) [µM]	CC50 (SNB-19) [µM]	growth at 10 µM (HCT-116 [2]) [%]	growth at 10 µM (SW-620) [%]	growth at 10 µM [3] [%]	growth at 0.01 µM (LOX IMVI [4]) [%]	GI50 (HCT-116 [5]) [µM]	TGI (HCT-116 [5]) [µM]	CC50 (HCT-116 [5]) [µM]	GI50 (SF-295) [µM]	TGI (SF-295) [µM]	also measured
COc1cc(C)cc(-c2c(-c3ccnc(-c4ccc(N(C)C)cc4)c3)cnn2CC#N)c1	0.166	> 100	> 100	-6	-57.5	95	88	-3.63	0.362	> 100	> 100	-32.4	16.6	16	39	0.0501	1.03	> 100	0.0529	0.315	CC50 (SF-295): > 100 µM; growth at 10 µM (NCI/ADR-RES [6]): 3%; growth at 10 µM (UACC-62): 16%; growth at 10 µM (DU-145 [7]): -48%; growth at 10 µM (M14): -17.5%; growth at 0.1 µM (LOX IMVI [8]): 19%; growth at 0.1 µM [9]: 23%; growth at 10 µM (NCI-H522 [10]): -52%; growth at 10 µM (TK-10): 36.6%; growth at 0.01 µM (HL-60(TB)): 52%; growth at 0.1 µM (HCT-15): 14%; growth at 1 µM (NCI-H522 [11]): -53%; growth at 1 µM (OVCAR-8): 12%; growth at 10 µM (NCI/ADR-RES [12]): -15.4%; growth at 1 µM (SF-268): 24%; growth at 10 µM (MOLT-4): 1%; growth at 1 µM (DU-145 [13]): -47%; growth at 10 µM (SF-539): -7.06%
Cc1cc(O)cc(-c2nn(CC#N)cc2-c2ccnc(-c3ccc(N(C)C)cc3)c2)c1	2.13	7	> 100	-37	53.5	100	98	18	4.54	43.9	> 100	12.3	25	-32	104	2.71	10.4	41.9	2.18	8.71	CC50 (SF-295): 84.1 µM; growth at 10 µM (NCI/ADR-RES [6]): -4%; growth at 10 µM (UACC-62): -80%; growth at 10 µM (DU-145 [7]): -66%; growth at 10 µM (M14): 6.66%; growth at 0.1 µM (LOX IMVI [8]): 101%; growth at 0.1 µM [9]: 82%; growth at 10 µM (NCI-H522 [10]): -57%; growth at 10 µM (TK-10): 52.5%; growth at 0.01 µM (HL-60(TB)): 97%; growth at 0.1 µM (HCT-15): 90%; growth at 1 µM (NCI-H522 [11]): -13%; growth at 1 µM (OVCAR-8): 27%; growth at 10 µM (NCI/ADR-RES [12]): 6.33%; growth at 1 µM (SF-268): 17%; growth at 10 µM (MOLT-4): -6%; growth at 1 µM (DU-145 [13]): -7%; growth at 10 µM (SF-539): 21.7%
Cc1cc(O)cc(-c2nn(CC#N)cc2-c2ccnc(-c3ccc(Oc4ccccc4)cc3)c2)c1	2.02	6.08	> 100	-74	28.2	92	84	89.6	1.07	23.4	51.1	25.7	53.9	-49	101	1.56	2.9	5.38	4.42	21.2	CC50 (SF-295): 75.2 µM; growth at 10 µM (NCI/ADR-RES [6]): -52%; growth at 10 µM (UACC-62): -95%; growth at 10 µM (DU-145 [7]): -100%; growth at 10 µM (M14): 55.1%; growth at 0.1 µM (LOX IMVI [8]): 103%; growth at 0.1 µM [9]: 82%; growth at 10 µM (NCI-H522 [10]): -93%; growth at 10 µM (TK-10): 47.2%; growth at 0.01 µM (HL-60(TB)): 95%; growth at 0.1 µM (HCT-15): 91%; growth at 1 µM (NCI-H522 [11]): 2%; growth at 1 µM (OVCAR-8): -30%; growth at 10 µM (NCI/ADR-RES [12]): 37.9%; growth at 1 µM (SF-268): 22%; growth at 10 µM (MOLT-4): -21%; growth at 1 µM (DU-145 [13]): -14%; growth at 10 µM (SF-539): 75.5%
